# Test results taken from PMC2788794 (Chemistry & biology, 2009).
# B1: Fbg: Human fibrinogen, plasma protein, adsorbed to hydrophobic monolayer as positive control (protein)
# chain 1: ADSGEGDFLAEGGGVRGPRVVERHQSACKDSDWPFCSDEDWNYKCPSGCRMKGLIDEVNQDFTNRINKLKNSLFEYQKNNKDSHSLTTNIMEILRGDFSSANNRDNTYNRVSEDLRSRIEVLKRKVIEKVQHIQLLQKNVRAQLVDMKRLEVDIDIKIRSCRGSCSRALAREVDLKDYEDQQKQLEQVIAKDLLPSRDRQHLPLIKMKPVPDLVPGNFKSQLQKVPPEWKALTDMPQMRMELERPGGNEITRGGSTSYGTGSETESPRNPSSAGSWNSGSSGPGSTGNRNPGSSGTGGTATWKPGSSGPGSTGSWNSGSSGTGSTGNQNPGSPRPGSTGTWNPGSSERGSAGHWTSESSVSGSTGQWHSESGSFRPDSPGSGNARPNNPDWGTFEEVSGNVSPGTRREYHTEKLVTSKGDKELRTGKEKVTSGSTTTTRRSCSKTVTKTVIGPDGHKEVTKEVVTSEDGSDCPEAMDLGTLSGIGTLDGFRHRHPDEAAFFDTASTGKTFPGFFSPMLGEFVSETESRGSESGIFTNTKESSSHHPGIAEFPSRGKSSSYSKQFTSSTSYNRGDSTFESKSYKMADEAGSEADHEGTHSTKRGHAKSRPVRGIHTSPLGKPSLSP
# chain 2: QGVNDNEEGFFSARGHRPLDKKREEAPSLRPAPPPISGGGYRARPAKAAATQKKVERKAPDAGGCLHADPDLGVLCPTGCQLQEALLQQERPIRNSVDELNNNVEAVSQTSSSSFQYMYLLKDLWQKRQKQVKDNENVVNEYSSELEKHQLYIDETVNSNIPTNLRVLRSILENLRSKIQKLESDVSAQMEYCRTPCTVSCNIPVVSGKECEEIIRKGGETSEMYLIQPDSSVKPYRVYCDMNTENGGWTVIQNRQDGSVDFGRKWDPYKQGFGNVATNTDGKNYCGLPGEYWLGNDKISQLTRMGPTELLIEMEDWKGDKVKAHYGGFTVQNEANKYQISVNKYRGTAGNALMDGASQLMGENRTMTIHNGMFFSTYDRDNDGWLTSDPRKQCSKEDGGGWWYNRCHAANPNGRYYWGGQYTWDMAKHGTDDGVVWMNWKGSWYSMRKMSMKIRPFFPQQ
# chain 3: YVATRDNCCILDERFGSYCPTTCGIADFLSTYQTKVDKDLQSLEDILHQVENKTSEVKQLIKAIQLTYNPDESSKPNMIDAATLKSRKMLEEIMKYEASILTHDSSIRYLQEIYNSNNQKIVNLKEKVAQLEAQCQEPCKDTVQIHDITGKDCQDIANKGAKQSGLYFIKPLKANQQFLVYCEIDGSGNGWTVFQKRLDGSVDFKKNWIQYKEGFGHLSPTGTTEFWLGNEKIHLISTQSAIPYALRVELEDWNGRTSTADYAMFKVGPEADKYRLTYAYFAGGDAGDAFDGFDFGDDPSDKFFTSHNGMQFSTWDNDNDKFEGNCAEQDGSGWWMNKCHAGHLNGVYYQGGTYSKASTPNGYDNGIIWATWKTRWYSMKKTTMKIIPFNRLTIGEGQQHHLGGAKQAGDV
# Columns and labels:
# αIIbβ3 CHO K1 cells [1] = experiment: Cell adhesion inhibition assay with soluble peptides; type: cell-based; settings: soluble peptide 1 pM to 100 µM; 0.5% GRGDSC monolayer; 300 µM cRGDFG
# platelets [2] = settings: cited from earlier work; for inhibition of Fbg binding to platelets: ref Bennett et al., 1988
# αIIbβ3 CHO K1 cells [3] = experiment: Adhesion of transfected cells to GRGDSC monolayer in presence of inhibitors; type: cell-based; settings: 0.5% GRGDSC SAM
# αIIbβ3 = settings: platelets; ref Bennett et al., 1988; cited from earlier work
# platelets [4] = settings: ref Bennett et al., 1988; cited from earlier work
# CHO K1 cells = experiment: Block of cell attachment to GRGDSC monolayer by cRGDFG; type: cell-based; settings: cRGDFG 300 µM; 0.5% GRGDSC SAM
# In short: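 Untransfected CHO K1 cells (F12K, 10% FBS, 37 °C, 5% CO2) were seeded on 0.5% GRGDSC SAMs, with or without cRGDFG 300 µM. The GRGDSC surface was made by coupling cysteine-terminated peptide (1 mM, 37 °C, 1 h) to a maleimide-presenting monolayer with tri(ethylene glycol) background. Adherent cells were scored by optical microscopy.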
# αvβ3 = settings: ref Haubner et al., 1996; cited from earlier work
# αIIbβ3 CHO K1 cells [5] = experiment: Cell adhesion assay on self-assembled monolayers presenting immobilized peptides; type: cell-based; settings: Fbg adsorbed on dodecanethiol (hydrophobic) monolayer; 300 µM cRGDFG
molecule,measurement,setting,value
HHLGGAKQAGDV,block of cell attachment by soluble peptide to a monolayer presenting GRGDS,αIIbβ3 CHO K1 cells [1],blocked cell attachment
AGDV,inhibition of Fbg binding to activated platelets,"platelets [2]; soluble peptide competing with radiolabeled Fbg, ref Plow et al., 1985",failure of an AGDV peptide to inhibit Fbg binding
same,block of cell attachment by soluble peptide to a monolayer presenting GRGDS,αIIbβ3 CHO K1 cells [1],blocked cell attachment
PAC-1,effect on adhesion of αIIbβ3 CHO K1 cells to a monolayer presenting GRGDSC,αIIbβ3 CHO K1 cells [3]; PAC-1 antibody together with cRGDFG 300 µM,prevented cell adhesion
RGDS,inhibition of Fbg binding to platelets,platelets [2],blocked the binding of both PAC-1 and Fbg to platelets with equal potency
same,inhibition of PAC-1 binding,αIIbβ3,blocked the binding of both PAC-1 and Fbg to platelets with equal potency
LGGAKQAGDV,inhibition of Fbg binding to platelets,platelets [2],inhibited Fbg binding to platelets with an affinity comparable to that of RGDS
same,inhibition of binding of A2A9 to platelets,platelets [4],could inhibit the binding of A2A9
cRGDFG (head to tail),block of attachment of CHO K1 cells to a monolayer presenting GRGDSC,CHO K1 cells,efficiently block the attachment
same,effect on adhesion of αIIbβ3 CHO K1 cells to a monolayer presenting GRGDSC,αIIbβ3 CHO K1 cells [3]; cRGDFG 300 µM,did not interfere with adhesion
same,affinity for αvβ3 relative to that for αIIbβ3,αvβ3,"approximately 1,400 fold"
B1,adhesion and spreading of αIIbβ3 CHO cells on adsorbed Fbg (positive control),αIIbβ3 CHO K1 cells [5],adhered and spread
